Results: ChEMBL document CHEMBL1154066, “Synthesis, physicochemical properties and antimicrobial activity of some new benzimidazole derivatives” (2009)
Values after ≈ are worked out from the molar mass of the structure shown.

Columns and labels:
Pseudomonas aeruginosa = assay: Antibacterial activity against Pseudomonas aeruginosa MTCC 741 after 20 hrs by two fold dilution method; format: functional; conditions: MTCC 741, 20 h
How it was run: (§1)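 Twofold agar dilution in Mueller–Hinton agar. Compounds were dissolved in DMSO and diluted into the medium at final 128–1 µg/mL. The inoculum was 10^4 CFU/plate, and a medium-plus-DMSO plate served as negative control. Plates were incubated at 35 °C for 20 h. MIC was taken as the lowest concentration giving complete growth inhibition. Experiments were run three times.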

Bacillus subtilis = assay: Antibacterial activity against Bacillus subtilis MTCC 121 after 20 hrs by two fold dilution method; format: functional; conditions: MTCC 121, 20 h; how it was run: as §1
Aspergillus flavus [1] = assay: Antifungal activity against Aspergillus flavus at 300 ug/disk after 7 days by disk diffusion method; format: functional; conditions: 168 h, read-out: IZ
How it was run: (§2)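 Disc diffusion on Mueller–Hinton agar seeded with a standardized suspension, following NCCLS. Sterile 6 mm paper discs held 300 µg of test compound, amphotericin B at 10 µg as reference, or DMSO alone as negative control. Plates were incubated at 28 ± 2 °C for 7 days. Inhibition zone diameters (mm) were measured in triplicate and scored as 10–15, 16–21 or 22–28 mm.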

Candida albicans [2] = assay: Antifungal activity against Candida albicans MTCC 1637 at 300 ug/disk after 7 days by disk diffusion method; format: functional; conditions: MTCC 1637, 168 h, read-out: IZ; how it was run: as §2
Streptococcus mutans = assay: Antibacterial activity against Streptococcus mutans MTCC 890 after 20 hrs by two fold dilution method; format: functional; conditions: MTCC 890, 20 h; how it was run: as §1
Aspergillus niger [3] = assay: Antifungal activity against Aspergillus niger at 300 ug/disk after 7 days by disk diffusion method; format: functional; conditions: 168 h, read-out: IZ; how it was run: as §2
Salmonella typhi = assay: Antibacterial activity against Salmonella typhi MTCC 733 after 20 hrs by two fold dilution method; format: functional, Salmonella enterica subsp. enterica serovar Typhi; conditions: Salmonella enterica, MTCC 733, 20 h
How it was run: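 Twofold agar dilution in Mueller–Hinton agar. Compounds dissolved in DMSO and diluted into medium to final 128–1 µg/mL; medium with DMSO at the same dilution as negative control. Inoculum 10^4 CFU/plate; incubated 35 °C for 20 h. MIC taken as lowest concentration giving complete growth inhibition, in µg/mL. Ampicillin and ciprofloxacin as references; three independent experiments.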

Staphylococcus aureus = assay: Antibacterial activity against Staphylococcus aureus ATCC 29213 after 20 hrs by two fold dilution method; format: functional; conditions: ATCC 29213, 20 h; how it was run: as §1
Escherichia coli = assay: Antibacterial activity against Escherichia coli ATCC 25922 after 20 hrs by two fold dilution method; format: functional; conditions: ATCC 25922, 20 h; how it was run: as §1
Aspergillus niger [4] = assay: Antifungal activity against Aspergillus niger at 10 ug/disk after 7 days by disk diffusion method; format: functional; conditions: 168 h, read-out: IZ
Candida albicans [5] = assay: Antifungal activity against Candida albicans MTCC 1637 at 10 ug/disk after 7 days by disk diffusion method; format: functional; conditions: MTCC 1637, 168 h, read-out: IZ
Aspergillus flavus [6] = assay: Antifungal activity against Aspergillus flavus at 10 ug/disk after 7 days by disk diffusion method; format: functional; conditions: 168 h, read-out: IZ

Row | SMILES | MIC (Pseudomonas aeruginosa) [µg/mL] | MIC (Bacillus subtilis) [µg/mL] | zone of inhibition at 300 µg/disc (Aspergillus flavus [1]) [mm] | zone of inhibition at 300 µg/disc (Candida albicans [2]) [mm] | MIC (Streptococcus mutans) [µg/mL] | zone of inhibition at 300 µg/disc (Aspergillus niger [3]) [mm] | MIC (Salmonella typhi) [µg/mL] | MIC (Staphylococcus aureus) [µg/mL] | MIC (Escherichia coli) [µg/mL] | zone of inhibition at 10 µg/disc (Aspergillus niger [4]) [mm] | zone of inhibition at 10 µg/disc (Candida albicans [5]) [mm] | zone of inhibition at 10 µg/disc (Aspergillus flavus [6]) [mm]
1 | ClCc1nnc(Cn2cnc3ccccc32)o1 | 32 (≈ 129 µM) | 32 (≈ 129 µM) | 10 | 16 | 16 (≈ 64.3 µM) | 10 | 64 (≈ 257 µM) | 16 (≈ 64.3 µM) |  |  |  | 
2 | O=C(O)c1cn(C2CC2)c2cc(N3CCNCC3)c(F)cc2c1=O [CIPROFLOXACIN] |  | ≤ 1 |  |  |  |  |  | ≤ 1 | ≤ 1 |  |  | 
3 | Cc1nc2ccccc2n1Cc1nnc(-c2ccc(O)cc2)o1 |  | 8 (≈ 26.1 µM) | 16 | 22 | 4 (≈ 13.1 µM) | 16 |  | 8 (≈ 26.1 µM) | > 128 |  |  | 
4 | ClCCc1nnc(Cn2cnc3ccccc32)o1 | 32 (≈ 122 µM) | 16 (≈ 60.9 µM) | 10 | 16 |  | 16 | 64 (≈ 244 µM) | 16 (≈ 60.9 µM) |  |  |  | 
5 | c1ccc(-c2nnc(Cn3cnc4ccccc43)o2)cc1 |  | 16 (≈ 57.9 µM) |  |  | 32 (≈ 116 µM) |  | > 128 | 16 (≈ 57.9 µM) | 64 (≈ 232 µM) |  |  | 
6 | Cc1nc2ccccc2n1Cc1nnc(-c2ccc(Cl)cc2)o1 |  | 4 (≈ 12.3 µM) | 22 | 22 | 4 (≈ 12.3 µM) | 10 |  | 2 (≈ 6.16 µM) | > 128 |  |  | 
7 | C[C@@H]1[C@H](O)[C@@H](C)/C=C/C=C/C=C/C=C/C=C/C=C/C=C/[C@H](O[C@@H]2O[C@H](C)[C@@H](O)[C@H](N)[C@@H]2O)C[C@@H]2O[C@](O)(C[C@@H](O)C[C@@H](O)[C@H](O)CC[C@@H](O)C[C@@H](O)CC(=O)O[C@H]1C)C[C@H](O)[C@H]2C(=O)O [AMPHOTERICIN B] |  |  |  |  |  |  |  |  |  | 22 | 22 | 22
8 | Cc1nc2ccccc2n1Cc1nnc(-c2ccccc2)o1 |  | 8 (≈ 27.6 µM) |  |  | 8 (≈ 27.6 µM) |  | 64 (≈ 220 µM) | 8 (≈ 27.6 µM) | 32 (≈ 110 µM) |  |  | 
9 | Cc1nc2ccccc2n1Cc1nnc(CCCl)o1 |  | 8 (≈ 28.9 µM) | 10 | 16 | 8 (≈ 28.9 µM) | 10 | 16 (≈ 57.8 µM) | 4 (≈ 14.5 µM) | 32 (≈ 116 µM) |  |  | 
10 | Clc1ccc(-c2nnc(Cn3cnc4ccccc43)o2)cc1 |  | 32 (≈ 103 µM) |  |  | 16 (≈ 51.5 µM) |  |  | 32 (≈ 103 µM) | 32 (≈ 103 µM) |  |  | 
11 | Cc1nc2ccccc2n1Cc1nnc(CCl)o1 |  | 16 (≈ 60.9 µM) | 10 | 10 | 32 (≈ 122 µM) | 16 | > 128 | 16 (≈ 60.9 µM) | 16 (≈ 60.9 µM) |  |  | 
12 | Clc1ccccc1-c1nnc(Cn2cnc3ccccc32)o1 |  | 16 (≈ 51.5 µM) |  |  | 16 (≈ 51.5 µM) |  | 32 (≈ 103 µM) | 32 (≈ 103 µM) | > 128 |  |  | 
13 | Oc1ccc(-c2nnc(Cn3cnc4ccccc43)o2)cc1 | 64 (≈ 219 µM) | 16 (≈ 54.7 µM) |  |  | 32 (≈ 109 µM) |  |  |  | 32 (≈ 109 µM) |  |  | 
14 | CC1(C)S[C@@H]2[C@H](NC(=O)[C@H](N)c3ccccc3)C(=O)N2[C@H]1C(=O)O [AMPICILLIN] | > 128 | 2 (≈ 5.72 µM) |  |  | 2 (≈ 5.72 µM) |  | > 128 | 2 (≈ 5.72 µM) | 4 (≈ 11.4 µM) |  |  | 
15 | COc1ccccc1-c1nnc(Cn2cnc3ccccc32)o1 | > 128 | 16 (≈ 52.2 µM) | < 10 | 16 |  | < 10 |  | 16 (≈ 52.2 µM) | 32 (≈ 104 µM) |  |  | 
16 | Cc1nc2ccccc2n1Cc1nnc(-c2ccccc2Cl)o1 |  |  | 16 | 16 | 16 (≈ 49.3 µM) | 16 | 32 (≈ 98.5 µM) |  | > 128 |  |  | 
17 | COc1ccc(-c2nnc(Cn3c(C)nc4ccccc43)o2)cc1 | 64 (≈ 200 µM) | 8 (≈ 25 µM) | 16 | 22 | 4 (≈ 12.5 µM) | 16 | 16 (≈ 49.9 µM) | 2 (≈ 6.24 µM) | 16 (≈ 49.9 µM) |  |  | 
18 | Cc1nnc(Cn2c(C)nc3ccccc32)o1 | 64 (≈ 280 µM) | 4 (≈ 17.5 µM) | 16 | 22 | 8 (≈ 35 µM) | 16 | 16 (≈ 70.1 µM) | 4 (≈ 17.5 µM) | 64 (≈ 280 µM) |  |  | 
19 | COc1ccccc1-c1nnc(Cn2c(C)nc3ccccc32)o1 | 64 (≈ 200 µM) | 4 (≈ 12.5 µM) | 16 | 16 | 8 (≈ 25 µM) | 16 | 16 (≈ 49.9 µM) | 8 (≈ 25 µM) | 64 (≈ 200 µM) |  |  | 
20 | Cc1nc2ccccc2n1Cc1nnc(-c2ccccc2O)o1 |  | 16 (≈ 52.2 µM) |  |  | 8 (≈ 26.1 µM) |  | 32 (≈ 104 µM) |  | 32 (≈ 104 µM) |  |  | 
21 | Cc1nnc(Cn2cnc3ccccc32)o1 | > 128 | 16 (≈ 74.7 µM) | 16 | 16 | 16 (≈ 74.7 µM) | 16 | 32 (≈ 149 µM) | 16 (≈ 74.7 µM) | 16 (≈ 74.7 µM) |  |  | 
22 | CCc1nnc(Cn2c(C)nc3ccccc32)o1 | > 128 | 8 (≈ 33 µM) | 16 | 16 | 4 (≈ 16.5 µM) | 10 | 32 (≈ 132 µM) | 4 (≈ 16.5 µM) | 32 (≈ 132 µM) |  |  | 
23 | Oc1ccccc1-c1nnc(Cn2cnc3ccccc32)o1 | 64 (≈ 219 µM) |  |  |  |  |  | 16 (≈ 54.7 µM) | 32 (≈ 109 µM) | 64 (≈ 219 µM) |  |  | 
24 | CCc1nnc(Cn2cnc3ccccc32)o1 | > 128 | 32 (≈ 140 µM) | 10 | 10 | 16 (≈ 70.1 µM) | < 10 | 64 (≈ 280 µM) | 32 (≈ 140 µM) | 16 (≈ 70.1 µM) |  |  | 
25 | COc1ccc(-c2nnc(Cn3cnc4ccccc43)o2)cc1 | 32 (≈ 104 µM) | 32 (≈ 104 µM) | < 10 | 16 | 16 (≈ 52.2 µM) | < 10 | 32 (≈ 104 µM) | 16 (≈ 52.2 µM) | 64 (≈ 209 µM) |  |  | 
